{"source": "ChEMBL document CHEMBL4392827", "about": "“Tryptamine derivatives disarm colistin resistance in polymyxin-resistant gram-negative bacteria” (Bioorg Med Chem, 2019)", "key": {"Klebsiella pneumoniae [1]": {"test_system": "Klebsiella pneumoniae", "test": "Potentiation of colistin-induced antimicrobial activity against colistin-resistant Klebsiella pneumoniae B9 assessed as fold reduction in colistin MIC at 60 uM after 18 hrs by broth microdilution assay", "format": "functional", "how_it_was_run": "(§1)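 Checkerboard-style resensitization following adapted CLSI broth microdilution. Bacteria were grown 4–6 h in CAMHB and subcultured to 5×10^5 CFU/mL. Adjuvant was added from DMSO stock and held constant while colistin was serially diluted in the dosed subculture. Plates were incubated stationary at 37°C for 18 h, then MICs were read. Fold reduction was taken relative to the colistin MIC without adjuvant.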"}, "Acinetobacter baumannii [2]": {"test_system": "Acinetobacter baumannii", "test": "Potentiation of colistin-induced antimicrobial activity against colistin-resistant Acinetobacter baumannii ATCC 17978 expressing mcr1 gene assessed as fold reduction in colistin MIC at 60 uM after 18 hrs by broth microdilution assay", "format": "functional", "how_it_was_run": "as §1"}, "Escherichia coli": {"test_system": "Escherichia coli", "test": "Potentiation of colistin-induced antimicrobial activity against colistin-resistant Escherichia coli ATCC 25922 expressing mcr1 gene assessed as fold reduction in colistin MIC at 60 uM after 18 hrs by broth microdilution assay", "format": "functional", "how_it_was_run": "as §1"}, "Klebsiella pneumoniae [3]": {"test_system": "Klebsiella pneumoniae", "test": "Toxicity in Klebsiella pneumoniae B9 after 18 hrs by broth microdilution assay", "format": "organism-based", "how_it_was_run": "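Single-agent MIC per CLSI broth microdilution. Cells from a 4–6 h culture in cation-adjusted Mueller-Hinton broth adjusted to 5 ×10^5 CFU/mL. Compound (DMSO stock) added to 200 μM top concentration and twofold serially diluted six times, with an untreated control row. Plates sealed and incubated stationary at 37°C for 18 h before MIC read.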"}, "Acinetobacter baumannii [4]": {"test_system": "Acinetobacter baumannii", "test": "Potentiation of colistin-induced antimicrobial activity against colistin-resistant Acinetobacter baumannii isolate 4112 assessed as fold reduction in colistin MIC at 60 uM after 18 hrs by broth microdilution assay", "format": "functional", "how_it_was_run": "as §1"}, "Acinetobacter baumannii [5]": {"test_system": "Acinetobacter baumannii", "test": "Potentiation of colistin-induced antimicrobial activity against colistin-resistant Acinetobacter baumannii isolate 3942 assessed as fold reduction in colistin MIC at 40 uM after 18 hrs by broth microdilution assay", "format": "functional", "how_it_was_run": "(§2)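 CLSI-adapted broth microdilution. Bacteria were grown 4–6 h in cation-adjusted Mueller-Hinton broth and subcultured to 5 ×10^5 CFU/mL. The subculture was dosed with adjuvant from DMSO stock at a constant final concentration, then colistin was added and serially diluted across wells. Plates were incubated stationary at 37°C for 18 h and the MIC recorded. Fold reduction is relative to the colistin MIC without adjuvant.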"}, "Acinetobacter baumannii [6]": {"test_system": "Acinetobacter baumannii", "test": "Potentiation of colistin-induced antimicrobial activity against colistin-resistant Acinetobacter baumannii isolate 3942 assessed as fold reduction in colistin MIC at 30 uM after 18 hrs by broth microdilution assay", "format": "functional", "how_it_was_run": "as §2"}, "Acinetobacter baumannii [7]": {"test_system": "Acinetobacter baumannii", "test": "Potentiation of colistin-induced antimicrobial activity against colistin-resistant Acinetobacter baumannii isolate 3942 assessed as fold reduction in colistin MIC at 15 uM after 18 hrs by broth microdilution assay", "format": "functional", "how_it_was_run": "as §2"}, "Klebsiella pneumoniae [8]": {"test_system": "Klebsiella pneumoniae", "test": "Potentiation of colistin-induced antimicrobial activity against colistin-resistant Klebsiella pneumoniae isolate C3 assessed as fold reduction in colistin MIC at 50 uM after 18 hrs by broth microdilution assay", "format": "functional", "how_it_was_run": "as §2"}, "Klebsiella pneumoniae [9]": {"test_system": "Klebsiella pneumoniae", "test": "Potentiation of colistin-induced antimicrobial activity against colistin-resistant Klebsiella pneumoniae isolate C3 assessed as fold reduction in colistin MIC at 30 uM after 18 hrs by broth microdilution assay", "format": "functional", "how_it_was_run": "as §2"}, "Klebsiella pneumoniae [10]": {"test_system": "Klebsiella pneumoniae", "test": "Potentiation of colistin-induced antimicrobial activity against colistin-resistant Klebsiella pneumoniae isolate C3 assessed as fold reduction in colistin MIC at 20 uM after 18 hrs by broth microdilution assay", "format": "functional", "how_it_was_run": "as §2"}, "Klebsiella pneumoniae [11]": {"test_system": "Klebsiella pneumoniae", "test": "Potentiation of colistin-induced antimicrobial activity against colistin-resistant Klebsiella pneumoniae isolate C3 assessed as fold reduction in colistin MIC at 5 uM after 18 hrs by broth microdilution assay", "format": "functional", "how_it_was_run": "as §2"}, "Klebsiella pneumoniae [12]": {"test_system": "Klebsiella pneumoniae", "test": "Potentiation of colistin-induced antimicrobial activity against colistin-resistant Klebsiella pneumoniae isolate C3 after 18 hrs by broth microdilution assay", "format": "functional, organism-based", "how_it_was_run": "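Colistin MIC was determined by adapted CLSI broth microdilution in CAMHB (5×10^5 CFU/mL inoculum), with adjuvant held at fixed levels of 5, 10, 15, 20, 30, 40, 50 or 60 μM. Adjuvant was dosed from DMSO stock while colistin was serially diluted. Plates were incubated stationary at 37°C for 18 h. Fold reduction was taken versus colistin alone.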"}, "Acinetobacter baumannii [13]": {"test_system": "Acinetobacter baumannii", "test": "Potentiation of colistin-induced antimicrobial activity against colistin-resistant Acinetobacter baumannii isolate 3942 assessed as fold reduction in colistin MIC at 60 uM incubated for 2 to 24 hrs under shaking condition in presence of 0.001% triton X-100 by broth microdilution assay", "format": "functional"}, "Acinetobacter baumannii [14]": {"test_system": "Acinetobacter baumannii", "test": "Toxicity in colistin-resistant Acinetobacter baumannii isolate 3942 at 60 uM after 18 hrs by broth microdilution assay", "format": "organism-based"}, "[15]": {"test": "Hemolytic activity in sheep erythrocytes assessed as hemolysis at 100 uM incubated for 1 hr under shaking condition by UV-spectrophotometry", "format": "ADME, cell-based, Ovis aries, Erythrocyte", "settings": "read-out: Activity", "how_it_was_run": "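Washed sheep erythrocytes (defibrinated blood spun, resuspended in PBS three times) diluted 10-fold in PBS containing compound from DMSO stock. DMSO negative control (0% lysis), 1% Triton X100 positive control (100% lysis). 1 h at 37°C with shaking, then spun 10 min at 10,000 rpm and supernatant diluted 1:40 in distilled water.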"}}, "data": [{"smiles": "O=C(NCc1c[nH]c2ccccc12)c1cc(Br)c(Br)[nH]1", "values": [{"measurement": "fold change (FC)", "setting": "Klebsiella pneumoniae [1]", "result": 2048}, {"measurement": "fold change (FC)", "setting": "Acinetobacter baumannii [2]", "result": 32}, {"measurement": "fold change (FC)", "setting": "Escherichia coli", "result": 16}, {"measurement": "MIC", "setting": "Klebsiella pneumoniae [3]", "result": "> 200", "unit": "µM"}, {"measurement": "fold change (FC)", "setting": "Acinetobacter baumannii [4]", "result": 2048}, {"measurement": "fold change (FC)", "setting": "Acinetobacter baumannii [5]", "result": 256}, {"measurement": "fold change (FC)", "setting": "Acinetobacter baumannii [6]", "result": 128}, {"measurement": "fold change (FC)", "setting": "Acinetobacter baumannii [7]", "result": 8}, {"measurement": "fold change (FC)", "setting": "Klebsiella pneumoniae [8]", "result": 512}, {"measurement": "fold change (FC)", "setting": "Klebsiella pneumoniae [9]", "result": 128}, {"measurement": "fold change (FC)", "setting": "Klebsiella pneumoniae [10]", "result": 128}, {"measurement": "fold change (FC)", "setting": "Klebsiella pneumoniae [11]", "result": 4}, {"measurement": "Activity", "setting": "Klebsiella pneumoniae [12]", "result": "Dose-dependent effect"}, {"measurement": "fold change (FC)", "setting": "Acinetobacter baumannii [13]", "result": 1024}, {"measurement": "Activity", "setting": "Acinetobacter baumannii [14]", "result": "Non-Toxic"}, {"measurement": "hemolysis at 1 h, 100 µM", "setting": "[15]", "result": "< 1", "unit": "%"}]}]}
